Measured values taken from ChEMBL document CHEMBL3352339, “Implications of N-capped urea/thiourea and C-capped 3-(1-piperazinyl)-1,2-benzisothiazole with bridging Gly-Val/Phe-Gly-Val-Pro as therapeutic targets” (Eur J Med Chem, 2014).
Values after ≈ are worked out from the molar mass of the structure shown. Starred links: 1 amine or outer side, 2 acyl side, 3 side chain; linkers in the order of their positions; H or OH if unused. Residues, ends and D or L forms follow the SMILES beside them. *: point of attachment. Thiocarbamoyl(N-2-FPh) = Fc1ccccc1NC(=S)*; X1 = c1ccc2c(N3CCN(*)CC3)nsc2c1; NH(4-F-phenyl) = Fc1ccc(N*)cc1; CO = O=C([*:1])[*:2]

Experiments:
Fusarium verticillioides [1] = assay: Antifungal activity against Fusarium moniliforme incubated for 48 to 72 hrs by agar microdilution method; type: functional
In short: (§1)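 MIC by microdilution against the fungal strain, limited to compounds showing significant zones in the diffusion assay. Bavistin was used as the reference.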

Fusarium oxysporum [2] = assay: Antifungal activity against Fusarium oxysporum at 50 ug/mL incubated for 3 days by agar well diffusion method; type: functional; conditions: 72 h, read-out: IZ
In short: (§2)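 Fungal growth inhibition measured by agar well diffusion, with bavistin as the reference. Records the mean inhibition-zone diameter (mm) around each well.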

Fusarium oxysporum [3] = assay: Antifungal activity against Fusarium oxysporum incubated for 48 to 72 hrs by agar microdilution method; type: functional; in short: as §1
[4] = Antiglycation activity using bovine serum albumin incubated at 37 degC for 7 days by spectrofluorimetry; type: physicochemical
In short: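 Glycation of bovine serum albumin, with rutin as the reference standard. IC50 values are averages of triplicate runs.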

Urease = Urease (Canavalia ensiformis, UniProt P07374); assay: Inhibition of jack bean urease assessed as reduction in ammonia production incubated at 30 degC for 15 mins by indophenol method
In short: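 Inhibition of jack bean urease, with thiourea as the reference standard. IC50 values are the average of triplicate runs.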

[5] = Inhibition of sheep stomach parietal cells gastric H+/K+-ATPase activity assessed as reduction in inorganic phosphorus production by Fiske Subbarow's method; type: tissue-based, Ovis aries; conditions: read-out: IC50
In short: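 Inhibition of purified H+/K+-ATPase, with omeprazole as the reference. IC50 is the mean of triplicate runs.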

Escherichia coli [6] = assay: Antibacterial activity against Escherichia coli at 50 ug/mL incubated for 24 hrs by agar well diffusion method; type: functional; conditions: read-out: IZ
In short: (§3)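 Agar well diffusion against the bacterial isolate, with streptomycin as the reference drug. Read-out is the average diameter (mm) of the growth-inhibition zone around the well.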

Escherichia coli [7] = assay: Antibacterial activity against Escherichia coli incubated for 24 hrs by agar microdilution method; type: functional
Xanthomonas oryzae [8] = assay: Antibacterial activity against Xanthomonas oryzae at 50 ug/mL incubated for 24 hrs by agar well diffusion method; type: functional; conditions: read-out: IZ
Xanthomonas oryzae [9] = assay: Antibacterial activity against Xanthomonas oryzae incubated for 24 hrs by agar microdilution method; type: functional
Klebsiella pneumoniae = assay: Antibacterial activity against Klebsiella pneumoniae incubated for 24 hrs by agar microdilution method; type: functional
Staphylococcus [10] = assay: Antibacterial activity against Coagulase positive Staphylococcus at 50 ug/mL incubated for 24 hrs by agar well diffusion method; type: functional; conditions: read-out: IZ; in short: as §3
Staphylococcus [11] = assay: Antibacterial activity against Coagulase positive Staphylococcus incubated for 24 hrs by agar microdilution method; type: functional
Aspergillus flavus [12] = assay: Antifungal activity against Aspergillus flavus at 50 ug/mL incubated for 3 days by agar well diffusion method; type: functional; conditions: 72 h, read-out: IZ; in short: as §2
Aspergillus flavus [13] = assay: Antifungal activity against Aspergillus flavus incubated for 48 to 72 hrs by agar microdilution method; type: functional; in short: as §1
Aspergillus niger [14] = assay: Antifungal activity against Aspergillus niger at 50 ug/mL incubated for 3 days by agar well diffusion method; type: functional; conditions: 72 h, read-out: IZ; in short: as §2
Aspergillus niger [15] = assay: Antifungal activity against Aspergillus niger incubated for 48 to 72 hrs by agar microdilution method; type: functional; in short: as §1
Fusarium verticillioides [16] = assay: Antifungal activity against Fusarium moniliforme at 50 ug/mL incubated for 3 days by agar well diffusion method; type: functional; conditions: 72 h, read-out: IZ; in short: as §2

Urease, sequence (P07374 whole entry): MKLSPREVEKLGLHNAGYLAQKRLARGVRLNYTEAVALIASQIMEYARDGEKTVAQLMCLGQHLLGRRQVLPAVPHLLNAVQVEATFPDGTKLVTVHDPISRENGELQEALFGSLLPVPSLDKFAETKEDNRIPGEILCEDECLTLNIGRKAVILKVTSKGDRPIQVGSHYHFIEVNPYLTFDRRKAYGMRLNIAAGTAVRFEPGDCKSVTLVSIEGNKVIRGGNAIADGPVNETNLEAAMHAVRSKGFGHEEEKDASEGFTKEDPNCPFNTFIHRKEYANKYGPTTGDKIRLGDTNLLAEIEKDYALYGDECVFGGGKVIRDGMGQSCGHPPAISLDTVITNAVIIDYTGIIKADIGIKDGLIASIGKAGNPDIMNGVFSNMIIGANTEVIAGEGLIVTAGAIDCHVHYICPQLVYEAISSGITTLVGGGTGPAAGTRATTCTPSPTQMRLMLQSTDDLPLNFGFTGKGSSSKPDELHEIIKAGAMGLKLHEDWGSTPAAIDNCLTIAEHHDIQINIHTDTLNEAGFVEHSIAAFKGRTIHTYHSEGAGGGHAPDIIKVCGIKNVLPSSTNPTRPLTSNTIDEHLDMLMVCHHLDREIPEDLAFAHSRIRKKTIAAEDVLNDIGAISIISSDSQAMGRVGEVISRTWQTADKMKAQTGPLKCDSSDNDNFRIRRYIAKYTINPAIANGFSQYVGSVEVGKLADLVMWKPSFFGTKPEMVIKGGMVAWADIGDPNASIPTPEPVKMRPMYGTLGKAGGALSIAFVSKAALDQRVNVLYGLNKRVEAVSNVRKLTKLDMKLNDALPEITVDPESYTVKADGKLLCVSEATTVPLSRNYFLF

Work on `CC(C)[C@H](NC(=O)CNC(=O)[C@H](Cc1ccccc1)NC(=O)CNC(=O)Nc1ccc(F)cc1)C(=O)N1CCC[C@H]1C(=O)N1CCN(c2nsc3ccccc23)CC1` ({NH(4-F-phenyl)-CO}-GFGVP-X1) yielded an MIC (Fusarium verticillioides [1]) of 11 µg/mL (≈ 13.5 µM), a zone of inhibition at 50 µg/mL (Fusarium oxysporum [2]) of 32 mm and an MIC (Fusarium oxysporum [3]) of 12.2 µg/mL (≈ 15 µM). For the same molecule, the IC50 [4] was 44 µM, the IC50 (Urease) was 35 µM and the IC50 [5] was 80 µM. The zone of inhibition at 50 µg/mL (Escherichia coli [6]) was 33 mm, the MIC (Escherichia coli [7]) was 11 µg/mL (≈ 13.5 µM) and the zone of inhibition at 50 µg/mL (Xanthomonas oryzae [8]) was 31 mm. It also gave an MIC (Xanthomonas oryzae [9]) of 8.75 µg, an MIC (Klebsiella pneumoniae) of 9.25 µg/mL (≈ 11.4 µM) and a zone of inhibition at 50 µg/mL (Staphylococcus [10]) of 32 mm. For the same molecule, the MIC (Staphylococcus [11]) was 11.2 µg/mL (≈ 13.8 µM), the zone of inhibition at 50 µg/mL (Aspergillus flavus [12]) was 31 mm and the MIC (Aspergillus flavus [13]) was 11 µg/mL (≈ 13.5 µM). For the same molecule, the zone of inhibition at 50 µg/mL (Aspergillus niger [14]) was 30 mm, the MIC (Aspergillus niger [15]) was 10.5 µg/mL (≈ 12.9 µM) and the zone of inhibition at 50 µg/mL (Fusarium verticillioides [16]) was 31 mm.

For `CC(C)[C@H](NC(=O)CNC(=O)Nc1ccc(F)cc1)C(=O)NCC(=O)N[C@H](C(=O)N1CCC[C@H]1C(=O)N1CCN(c2nsc3ccccc23)CC1)C(C)C` ({NH(4-F-phenyl)-CO}-GVGVP-X1), the MIC (Fusarium verticillioides [1]) was 13.5 µg/mL (≈ 17.6 µM), the zone of inhibition at 50 µg/mL (Fusarium oxysporum [2]) was 30 mm and the MIC (Fusarium oxysporum [3]) was 14.5 µg/mL (≈ 18.9 µM). It also gave an IC50 [4] of 40 µM, an IC50 (Urease) of 39 µM and an IC50 [5] of 78 µM. For the same molecule, the zone of inhibition at 50 µg/mL (Escherichia coli [6]) was 30 mm, the MIC (Escherichia coli [7]) was 12.8 µg/mL (≈ 16.6 µM) and the zone of inhibition at 50 µg/mL (Xanthomonas oryzae [8]) was 27 mm. For the same molecule, the MIC (Xanthomonas oryzae [9]) was 10.5 µg, the MIC (Klebsiella pneumoniae) was 11.2 µg/mL (≈ 14.7 µM) and the zone of inhibition at 50 µg/mL (Staphylococcus [10]) was 29 mm. The MIC (Staphylococcus [11]) was 13.2 µg/mL (≈ 17.3 µM), the zone of inhibition at 50 µg/mL (Aspergillus flavus [12]) was 32 mm and the MIC (Aspergillus flavus [13]) was 14.5 µg/mL (≈ 18.9 µM). For the same molecule, the zone of inhibition at 50 µg/mL (Aspergillus niger [14]) was 33 mm, the MIC (Aspergillus niger [15]) was 11.8 µg/mL (≈ 15.3 µM) and the zone of inhibition at 50 µg/mL (Fusarium verticillioides [16]) was 34 mm.

For `CC(C)[C@H](NC(=O)CNC(=O)[C@H](Cc1ccccc1)NC(=O)CNC(=S)Nc1ccccc1F)C(=O)N1CCC[C@H]1C(=O)N1CCN(c2nsc3ccccc23)CC1` ({Thiocarbamoyl(N-2-FPh)}-GFGVP-X1), the MIC (Fusarium verticillioides [1]) was 9.25 µg/mL (≈ 11.1 µM), the zone of inhibition at 50 µg/mL (Fusarium oxysporum [2]) was 31 mm and the MIC (Fusarium oxysporum [3]) was 13 µg/mL (≈ 15.7 µM). The IC50 [4] was 48 µM, the IC50 (Urease) was 38 µM and the IC50 [5] was 102 µM. The zone of inhibition at 50 µg/mL (Escherichia coli [6]) was 32 mm, the MIC (Escherichia coli [7]) was 11 µg/mL (≈ 13.3 µM) and the zone of inhibition at 50 µg/mL (Xanthomonas oryzae [8]) was 31 mm. For the same molecule, the MIC (Xanthomonas oryzae [9]) was 11 µg, the MIC (Klebsiella pneumoniae) was 10.8 µg/mL (≈ 13 µM) and the zone of inhibition at 50 µg/mL (Staphylococcus [10]) was 31 mm. The MIC (Staphylococcus [11]) was 11.2 µg/mL (≈ 13.6 µM), the zone of inhibition at 50 µg/mL (Aspergillus flavus [12]) was 30 mm and the MIC (Aspergillus flavus [13]) was 13 µg/mL (≈ 15.7 µM). The zone of inhibition at 50 µg/mL (Aspergillus niger [14]) was 31 mm, the MIC (Aspergillus niger [15]) was 12.8 µg/mL (≈ 15.4 µM) and the zone of inhibition at 50 µg/mL (Fusarium verticillioides [16]) was 28 mm.

`CC(C)[C@H](NC(=O)CNC(=S)Nc1ccccc1F)C(=O)NCC(=O)N[C@H](C(=O)N1CCC[C@H]1C(=O)N1CCN(c2nsc3ccccc23)CC1)C(C)C` ({Thiocarbamoyl(N-2-FPh)}-GVGVP-X1) showed an MIC (Fusarium verticillioides [1]) of 13 µg/mL (≈ 16.6 µM), a zone of inhibition at 50 µg/mL (Fusarium oxysporum [2]) of 30 mm and an MIC (Fusarium oxysporum [3]) of 15.2 µg/mL (≈ 19.5 µM). It also gave an IC50 [4] of 50 µM, an IC50 (Urease) of 40 µM and an IC50 [5] of 92 µM. For the same molecule, the zone of inhibition at 50 µg/mL (Escherichia coli [6]) was 27 mm, the MIC (Escherichia coli [7]) was 14.2 µg/mL (≈ 18.2 µM) and the zone of inhibition at 50 µg/mL (Xanthomonas oryzae [8]) was 24 mm. For the same molecule, the MIC (Klebsiella pneumoniae) was 16 µg/mL (≈ 20.5 µM), the zone of inhibition at 50 µg/mL (Staphylococcus [10]) was 27 mm and the MIC (Staphylococcus [11]) was 15.5 µg/mL (≈ 19.8 µM). The zone of inhibition at 50 µg/mL (Aspergillus flavus [12]) was 29 mm, the MIC (Aspergillus flavus [13]) was 16.5 µg/mL (≈ 21.1 µM) and the zone of inhibition at 50 µg/mL (Aspergillus niger [14]) was 30 mm. The MIC (Aspergillus niger [15]) was 15.2 µg/mL (≈ 19.5 µM) and the zone of inhibition at 50 µg/mL (Fusarium verticillioides [16]) was 31 mm.

In the case of `CN[C@@H]1[C@H](O[C@H]2[C@H](O[C@H]3[C@H](O)[C@@H](O)[C@H](N=C(N)N)[C@@H](O)[C@@H]3N=C(N)N)O[C@@H](C)[C@]2(O)C=O)O[C@@H](CO)[C@H](O)[C@H]1O` [STREPTOMYCIN], the zone of inhibition at 50 µg/mL (Escherichia coli [6]) is reported as 14 mm, the MIC (Escherichia coli [7]) is reported as 22 µg/mL (≈ 37.8 µM) and the zone of inhibition at 50 µg/mL (Xanthomonas oryzae [8]) is reported as 11 mm. The MIC (Xanthomonas oryzae [9]) was 18 µg, the MIC (Klebsiella pneumoniae) was 20 µg/mL (≈ 34.4 µM) and the zone of inhibition at 50 µg/mL (Staphylococcus [10]) was 13 mm. It also gave an MIC (Staphylococcus [11]) of 21 µg/mL (≈ 36.1 µM).
